# Results taken from the RNAGym collection of RNA variant scans (doi:10.1126/science.aae0568).
# This sample holds only a part of the variants without activity.
# B1: tRNA (parent)
# chain: GUUCCGUUGGCGUAAUGGUAACGCGUCUCCCUCCUAAGGAGAAGACUGCGGGUUCGAGUCCCGUACGGAACG
# Variants of: B1
# Experiment: yeast fitness relative to wild type (ratio to wild type); higher = fitter; tRNA-Arg(CCU), competitive growth, 37 C, YPD
# In short: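 Changes in genotype frequencies gave Darwinian fitness relative to wild type. Frequencies were read by 100-nucleotide paired-end sequencing of gene amplicons before and after pooled Saccharomyces cerevisiae strains, carrying tRNA-Arg(CCU) gene variants at the native locus, were competed in YPD at 37°C for 24 hours in six replicates. A genotype was kept only with ≥ 100 starting reads, and estimates < 0.5 were set to 0.5.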
row,Variant,yeast fitness
1,GUUCCGUUGGCGUAAUGGUAACGCGUCUCCCUCCUGAGGAGAACACUGCGGGUUCGAGUCCCGUACGGAACG [A36G G44C],0.981
2,GUACCGUUGGCGUAAUGGUUACGCGUCUCCCUCCUAGGGAGAAGACUGCGGGUUCGAGUCCCGUACGGAACG [U3A A20U A37G],0.608
3,GUUCCGUUGGCGUAAUGGUAACGCGUCUCCCUCCUAAGGAGUAGACAGCGGGAUCGAGUCCCGUACGGAACG [A42U U47A U53A],0.727
4,GUUCCGUUGGUGUAAUGGUAACGCGUCUCCGUCCUAAGGAGAAGAAUGCGGGUCCGAGUCGCGUACGGAACG [C11U C31G C46A U54C C61G],≤ 0.5
5,GUUCCGUUGGCGUAAUGGUAACGCGUCUCCCUCCUAGGGAGAAGACUGAGGGUUCGAGUCCCGUACGGAACG [A37G C49A],0.546
6,GUUCUGUUGGCGUAAUGGUAACGUGUCUCCCUCCUAAGGAGCAGACUGCGGGUUCGUGUCCCCUACGGAACG [C5U C24U A42C A57U G63C],≤ 0.5
7,GUUCCGUGGGCGUAAUGGUAACGCGUCUCCCUCCUAAGGAGGAGACUGCGGGUUCGGGUCCCGUACGGAACG [U8G A42G A57G],≤ 0.5
8,GUUCUGUUGGCGUAAUGGUAACGCGUCUCCCUCCUAAGGAGAUGACUGCGGGUUCCAGUCCCGUACGUAACG [C5U A43U G56C G68U],0.635
9,GUUCCGUUGGCGUAAUGGCAACGCGACUCCCUCCUAAGGAGAAGACUGCGGGUUCGAGUCCCGUACCGAACG [U19C U26A G67C],0.57
10,GUUCCGUUGGCGUACUGGUAACGCGUCUCCCUCCUAAGGAGAAGACUGCGGGUUCGAGUCUCGUACGGAACG [A15C C61U],0.713
11,GUUCCGUUAGCGUAAUGGUAACGCGUCUCCCUCCUAAGGAGAAGACUACGGGUUCGAGUCCCGUACGGAUCG [G9A G48A A70U],1.25
12,GUUCCGUUGGCGUAAUGGUAACGCGUCUCCCUCCUAAGGAGAAGUCUGCGGGUUCGAGUCCCGUUCGGAACG [A45U A65U],0.959
13,GUUCCGUUGGCGUAGUGGUAACGCGUCUGCCUCCUAAGGAGAAGACUGUGGGUUCGAGUCCCGUACGGAACG [A15G C29G C49U],0.606
14,GUUCGGUUGGCGUAAUGGUAACGCGUCUCCAUCCUACGGAGAAGACUACGGGUUCGACUCCCGUACGGAACG [C5G C31A A37C G48A G58C],0.565
15,GUUCCGUUGGCGUAAUGGUAACGCGUCUCCCUCCUAAGGAGAAGAGUGCGGGUUCGAGUCCCGAACGGAACG [C46G U64A],0.889
16,GUUCCGUUGGCGUAAUGGUAACGCGUCUCCCUCCUAAGGAGAAGCCUGCGGGUCCGAGUCCCGUACGGAACG [A45C U54C],0.69
17,GUUCCGUUGGCGUCAUGGUAACGCGUCUCCCUCCUAAGGAGAAGACUGCGGGUUCGGGUCCCGUACGGAACG [A14C A57G],0.748
18,GUUAGGUUGGCGUAAUGGUCACGCGUCUCCCUCCUAAGGUGAAGACUGCGGGUUCGAGUCGCGUACGGAACG [C4A C5G A20C A40U C61G],≤ 0.5
19,GUUCCGUCGGCGUGAUGGUAACGGGUCUCCUUCCUAAGGAGAAGACUGCGGGUUAGAGUCCCGUACGGAACG [U8C A14G C24G C31U C55A],≤ 0.5

row,Variant,yeast fitness
1,GUUCCGUUGGUGUAAUGGUAGCGAGUCUCCCUCCUAAGGAGAAGACUGCGGAUUCGAGUACCGUACGGGACG [C11U A21G C24A G52A C60A A69G],0.523
2,GUUCCGUUGGUGUAAUGGUAACGCGUCUCCCUCCUACGGAGAAGACCGCGGGUUCGAGUCCCGUACGGAACG [C11U A37C U47C],0.706
3,GUUCAGUUGGCGUAAUGGUAACGCGUCUCCCUCCUAAGGGGAAGACUGUGGGUUCGAGUCCCGUACGGAACG [C5A A40G C49U],0.548
4,GUUCCGUUGGCGUAAUGGUAACGCGUCUCCCUCCUGAGGACAAGACUGCGGGUUCGAGUCCCGUACGGAACG [A36G G41C],0.955
5,GUUCCGGUGGCGUAAUGGUAACGCGUCUCCCUCCUAAGGAGAAGACUGCGGGUUCGAGUCUCGUAAGGAACG [U7G C61U C66A],0.626
6,GUUCCGUUGGCGUAGUGGUAACGCGUCUCCCUCCUAAGGAGAAGACUGCGGGUUCGAGUCCUGUACGGUACG [A15G C62U A69U],0.934
7,GUUCCGUUGGUGUAAUGGUAACGCGUCUCCCUCCUAAGGAGAAGACUGCGGGUUCGAGUCUCGUACGAAACG [C11U C61U G68A],0.615
8,GCUCCGUUGGCGUAAUGGUGACGCGUGUCCCUCCUACCGAGAGGACUGCGGGUUCGAGUCCCGUACGGUACG [U2C A20G C27G A37C G38C A43G A69U],≤ 0.5
9,GUUCCGUUGGCGUAUUGGUAACGCGUUUCCCUCCUAAGAAGAAGACUACGGGUUCGAGUCCCGUACGGAACG [A15U C27U G39A G48A],≤ 0.5
10,GUUCCGACGGCGUAAUGGUAACGCGUCUCCCUCCUCAGGAGAAGACUGCGCGUUCGAGUCCCGUACGGAACG [U7A U8C A36C G51C],≤ 0.5
11,GGUCCGUUGGCGUAAUGGUAACGUGUCUCCCUCCUAAGGAGAAGACUGCGGGUUGGAGUCCCGUACGGAUCG [U2G C24U C55G A70U],≤ 0.5
12,GUUCCGUCGGCGUAAUGGUGACGCGUUUCUCUCCUAAGGAGGAGACUGCGGGUUCGAGUACCGUACGGAACG [U8C A20G C27U C30U A42G C60A],0.711
13,GUUCCGUUGGCGUAACGGUAACGCGGCUCCCUCCUAAGGAGAAGACUGCGGGUUCGAGUCUCGUACGGAACG [U16C U26G C61U],≤ 0.5
14,GUUCCGUUGGCCUAACGGUAACGCGUCUCCCUCCUAAGGAGAAGACUGCGGGUUCGAGUCCCGUACGGAACG [G12C U16C],0.771
15,GUUCCGUUGGGGUUAUGGUAACGAGUCUCCCUCCUAAGGAGAAGACUGCGGGUUCGAGUACCGUACGGAACG [C11G A14U C24A C60A],≤ 0.5
16,GUUGCGUUGGCGUAAUGGUAACCCGUCUUCCUCCUAAGGAGAAGACUGCGGGUUCGAGUCCCGUACGGAACG [C4G G23C C29U],0.501
17,GUUCCGUUGGCGUAAUGGUAACGCGUCUACCUCCUAAGGAGAAGACUGCGGGUUCGAGUGCCGUACGGAACG [C29A C60G],0.584
18,GUUCCGUUGGCGUAAUGGUAACGCGUCUCCCUCUUAUGGAGAAGUCUGCGGGUUCGGGUCUCGUACGGAACG [C34U A37U A45U A57G C61U],≤ 0.5
19,GUUCUGUUGGCGUAAUGGUAACGCGUCUCCCUCCUAAGGCGAAGAAUGCGGGUACGAGUCCCGUACGGAACG [C5U A40C C46A U54A],0.55
